High-throughput results: PubChem, The Scripps Research Institute Molecular Screening Center
TAAR1 antagonist – human TAAR1 antagonism; 360,000 tested, 1.5% active; inhibition, % at 3 µM; AID 624466; CHO RD-HGA16 TAAR1, Fluo-8 calcium fluorescence, antagonist; Q96RJ0;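 active = inhibition above a per-plate cutoff, the mean inhibition of test compounds on that plate plus 3 SD, cut at about 49% in these data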;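 note: 0% = DMSO plus EC80 beta-PEA response and 100% = DMSO alone without agonist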
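System: RD-HGA16 CHO cells with stable hTAAR1 and Gα16 | Probe or stimulus: EC80 β-phenethylamine stimulus | Dosing: 3 µM, single point | Times: Dye loading 75 min at 37 °C, then 30 min room temperature | Measured by: Fluo-8 calcium-sensitive fluorescence | Read-out basis: % inhibition of agonist calcium response | Replicates: n of 1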
OX1R antag-1 – blocks the human orexin 1 receptor; O43613; OX1R-expressing cells, FRET antagonist read-out; inhibition, % at 6.6 µM; 330,000 tested, 1.8% active; AID 485270; in the data active = inhibition mostly above about 38%, no sharp cut-off; inactive = mostly below about 40%;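 note: 0% = agonist challenge alone and 100% = reference antagonist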
Target sequence (O43613 whole entry, looked up): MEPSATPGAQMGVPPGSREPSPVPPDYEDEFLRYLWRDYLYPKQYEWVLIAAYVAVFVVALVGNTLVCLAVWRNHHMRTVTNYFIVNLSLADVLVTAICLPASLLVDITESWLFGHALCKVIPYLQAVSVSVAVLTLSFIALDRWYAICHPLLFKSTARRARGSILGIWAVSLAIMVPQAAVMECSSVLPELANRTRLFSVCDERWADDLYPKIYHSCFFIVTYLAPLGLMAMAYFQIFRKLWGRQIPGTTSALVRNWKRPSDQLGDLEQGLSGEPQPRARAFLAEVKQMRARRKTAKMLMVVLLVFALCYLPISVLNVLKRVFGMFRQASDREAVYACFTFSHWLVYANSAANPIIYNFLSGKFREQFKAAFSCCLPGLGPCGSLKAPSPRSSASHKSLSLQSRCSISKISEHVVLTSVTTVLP
OX1R antag-2 – blocks the human orexin 1 receptor; O43613; inhibition, % at 5 µM; 330,000 tested, 0.43% active; CHO/OX1R cells, Fluo-8 calcium fluorescence, orexin A;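 active = inhibition above its plate's threshold, mean inhibition of all tested compounds on the plate plus 3 SD, cut at about 37% in these data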;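 note: 0% = orexin A challenge wells and 100% = SB-334867-A antagonist wells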
CHO parental Ca – counter-screen: ATP calcium response change in parental CHO cells. parental CHO-K1, ATP-induced calcium, Fluo-8 fluorescence. 330,000 tested, 0.63% active. inhibition, % at 5.6 µM;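 active = inhibition above that plate's mean sample inhibition plus 3 SD, cut at about 26% in these data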;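 note: 0% = ATP-challenged DMSO wells and 100% = DMSO wells without ATP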
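Measured by: calcium-sensitive Fluo-8 fluorescence / Test system: CHO parental line / Controls: ATP-challenged DMSO wells low, unchallenged DMSO wells high / Measure: % inhibition / Compound: single nominal dose of 5.6 µM per compound / Replicates: single well per compound, no replicates / Reagent: ATP as calcium-mobilizing challenge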
GalR3 antag – blocks the human galanin receptor 3; HEK293 GalR3-CNG cAMP membrane potential fluorescence; galR3 body fused to GalR1 C-terminus; 360,000 tested, 0.44% active; O60755; AID 651719; inhibition, % at 3 µM;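 active = inhibition above the screen-wide average plus 3 SD, cut at about 13% in these data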;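 note: forskolin and galanin both at EC90 stimulate the cells; cAMP rise reported by CNG channel membrane potential dye signal; 0% = forskolin plus galanin with DMSO and 100% = forskolin alone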
Target sequence (O60755 1-299 limits assumed): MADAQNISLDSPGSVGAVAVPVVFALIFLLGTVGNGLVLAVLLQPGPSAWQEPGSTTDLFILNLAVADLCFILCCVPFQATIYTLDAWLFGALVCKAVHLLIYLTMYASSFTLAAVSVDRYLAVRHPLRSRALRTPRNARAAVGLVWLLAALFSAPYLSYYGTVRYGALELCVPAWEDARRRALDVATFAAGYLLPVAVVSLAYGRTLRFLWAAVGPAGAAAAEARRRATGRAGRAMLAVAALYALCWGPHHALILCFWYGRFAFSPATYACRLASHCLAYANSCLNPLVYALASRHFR
TAAR1 agonist – agonists of human TAAR1; Q96RJ0; CHO RD-HGA16 TAAR1, Fluo-8 calcium fluorescence; vehicle wells 0%, saturating PEA agonist 100%; activation, % at 3 µM; 360,000 tested, 0.99% active; AID 624467;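 active = activation above the mean activation of all test compounds in the run plus 3 SD, cut at about 38% in these data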
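System: CHO-derived RD-HGA16 cells with stable Gα16 and human TAAR1. Times: 17-24 h plating, Fluo-8 75 min 37 °C, 30 min RT. Measured by: calcium-sensitive Fluo-8 signal, excitation 470-495, emission 515-575 nm. Read-out basis: % activation relative to PEA EC100 response. Control set: DMSO and PEA EC100. Repeats: no replicates (n 1).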
nonsel antag count – nonselective antagonist in TAAR1 antagonist counter-screen | shares compounds with TAAR1 antagonist | counterscreen cell line, calcium fluorescence, antagonist mode | inhibition, % at 3 µM | 2,400 tested, 77% active; in the data active = inhibition above about 22%;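 note: CHO-Ga16 host cells stimulated with ATP at an EC80 level; 0% = agonist EC80 plus vehicle and 100% = vehicle without agonist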
TAAR1 antag conf – confirmation of human TAAR1 antagonists; shares compounds with TAAR1 antagonist; TAAR1-expressing cells, fluorescence antagonist read-out; inhibition, % at 3 µM; 2,400 tested, 40% active; AID 651785; in the data active = inhibition above about 49%;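 note: CHO-Ga16 host cells challenged with agonist PEA near its EC80; 0% = agonist at EC80 plus vehicle and 100% = vehicle with no agonist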
Ga16 ag counter – nonselective Ga16 agonist in TAAR1 antagonist counter-screen | shares compounds with TAAR1 antagonist | Ga16-expressing cells, calcium fluorescence, agonist counterscreen | activation, % at 3 µM | 2,400 tested, 18% active | AID 651953; in the data active = activation above about 12%;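 note: 0% = vehicle wells and 100% = saturating stimulus response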
TAAR1 ag count – TAAR1 agonism, antagonist counter-screen | shares compounds with TAAR1 antagonist | hTAAR1 cell line, fluorescence activation, agonist mode | activation, % at 3 µM | 2,400 tested, 2% active | AID 651955; in the data active = activation above about 37%;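 note: CHO cells stably expressing TAAR1 with calcium dye readout; 0% = DMSO vehicle and 100% = full agonist response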
Starred values were filed as active, the others as inactive; / = not tested or not shown. Hits are enriched below; roughly 4.3% of the tested compounds scored in any of these assays.

SMILES | TAAR1 antagonist | OX1R antag-1 | OX1R antag-2 | CHO parental Ca | GalR3 antag | TAAR1 agonist | nonsel antag count | TAAR1 antag conf | Ga16 ag counter | TAAR1 ag count
COc1cccc(-c2ccc3c(c2)C2CC3CCN2C(C)=O)c1 (configuration not stated) | -1 | / | / | / | -7 | -1 | / | / | / | /
COc1cccc(NC(=O)COc2cc(O)c3c(c2)OC(C)(C)CC3=O)c1 | 60* | 17 | -2 | -6 | -7 | 9 | 27* | 45 | 9 | 7
O=C(NCc1ccccc1)[C@@H]1CCCN1C(=O)[C@H]1CCCN1C(=O)c1cccc(F)c1 | 1 | / | / | / | -6 | 0 | / | / | / | /
COc1ccc(C2CC(=O)C(c3cccc(Cl)c3)=CN2Cc2ccccc2)cc1 (configuration not stated) | -14 | / | / | / | -9 | 6 | / | / | / | /
O=C(COC(=O)c1cnc(Cl)c(Cl)c1)NC1CCCC1 | -17 | / | / | / | -4 | 1 | / | / | / | /
FC(F)Oc1ccc(-c2csc(=Nc3cccnc3)n2CC2CCCO2)cc1 (configuration not stated) | 57* | 30 | -20 | -23 | -6 | 13 | 37* | 44 | 8 | 6
COc1cccc(NC(=O)CN(C)C(=O)c2cc(-c3ccccc3)nc3ccccc23)c1 | 70* | 31 | -26 | -14 | -5 | 12 | 34* | 51* | 9 | 7
COc1ccc(NC(=O)CNC(=O)c2nn(-c3ccc(OC)c(Cl)c3)c(=O)c3ccccc23)c(OC)c1 | 61* | 10 | -57 | -25 | -7 | 10 | 24* | 49* | 6 | 7
COc1ccc(C2/C=C\CN(Cc3ccncc3)CC(=O)N2Cc2ccc(F)cc2)cc1 (configuration not stated) | 16 | 21 | -26 | -14 | -1 | 8 | / | / | / | /
OCC(CCc1c[nH]c2ccccc12)c1c[nH]c2ccccc12 (configuration not stated) | 53* | / | / | / | -2 | 25 | 24* | 29 | 7 | 11
COc1cc2c(-c3ccccc3)c(C)oc2cc1/C=N/NC(N)=S | 103* | 48 | 6 | 14 | -7 | -4 | 17 | 10 | 5 | 14
CN(CC(=O)Nc1ccc(Cl)c(Cl)c1)CC(=O)N1CCCCCC1 | 9 | / | / | / | -9 | 3 | / | / | / | /
Cc1cc(C)c2sc(N(CCCN(C)C)C(=O)c3ccc(S(=O)(=O)N(C)Cc4ccccc4)cc3)nc2c1 | 50* | 11 | -30 | -32 | -4 | 35 | 39* | 40 | 26* | 46*
COc1ccc(C2SCC(=O)N2Cc2ccccc2)cc1 (configuration not stated) | -6 | 26 | 5 | -8 | -10 | -3 | / | / | / | /
Cc1cccc(OCC(=O)NNC(=O)C2CCN(c3ncnc4sc(C)c(C)c34)CC2)c1 | 75* | 30 | -25 | -20 | -5 | 19 | 36* | 52* | 11 | 20
O=C(C[C@@H]1C/C=C\C[C@H](Cc2ccc(F)cc2)C(=O)OC[C@H]2CCCN2C1=O)N[C@H](CO)Cc1ccccc1 | 61* | 11 | -16 | -15 | -5 | 21 | 23* | 33 | 5 | 1
Cc1nc(SCC(=O)c2ccccc2)c(C#N)c(-c2ccco2)c1C(=O)NCc1ccco1 | 62* | 28 | -20 | 1 | -4 | 25 | 35* | 58* | 10 | 7
COc1ccc(CCNC(=O)c2ccc3c(c2)N(Cc2ccccc2)CCS3)cc1OC | 80* | 57* | -12 | -4 | -8 | 5 | 40* | 62* | 6 | 3
CCOC(=O)C1=CN(Cc2cccc(-c3ccc(Cl)nc3)c2)S(=O)(=O)N(C)C1C (configuration not stated) | 63* | 17 | 3 | -16 | -6 | 5 | 11 | 22 | 2 | 4
COc1cc(NC(=O)[C@H]2CCCN2S(=O)(=O)c2cccc3cccnc23)cc(OC)c1OC | -5 | 41 | -15 | -19 | -6 | 5 | / | / | / | /
COc1cc(/C=C(\C#N)c2nc3ccccc3[nH]2)ccc1Oc1ccc([N+](=O)[O-])cn1 | 84* | 25 | -18 | -7 | 0 | 20 | 50* | 65* | 11 | 9
CC[C@H]1CC2CN3CCc4c([nH]c5c([C@H]6C[C@H]7[C@H](CC)CN(C)[C@@H](Cc8c6[nH]c6ccccc86)[C@H]7C(=O)OC)c(OC)ccc45)C(C(=O)OC)(C2)C13 | / | 15 | -45 | -31 | / | / | / | / | / | /
O=C(Nc1cccc(-c2csc(Nc3ccccc3)n2)c1)c1cc([N+](=O)[O-])cc(C(F)(F)F)c1 | 55* | 36 | -14 | 1 | -3 | 1 | 15 | 29 | 2 | 2
CC#Cc1cc2c(cc1O)CCC1C2CCC2(C)C(O)CCC12 (configuration not stated) | 25 | / | / | / | -2 | 4 | / | / | / | /
Cc1cccc(NC(=O)c2nc[nH]c2C(=O)NCCCCCNC(=O)OC(C)(C)C)c1 | 56* | 7 | -15 | -16 | -6 | 15 | 19 | 38 | 5 | 12
SMILES | TAAR1 antagonist | OX1R antag-1 | OX1R antag-2 | CHO parental Ca | GalR3 antag | TAAR1 agonist | nonsel antag count | TAAR1 antag conf | Ga16 ag counter | TAAR1 ag count
COc1ccc2sc(-c3ccc(S(C)(=O)=O)cc3)c(C(=O)NCCCN3CCCC3=O)c2c1 | 49* | 5 | -15 | -19 | -5 | 15 | 31* | 43 | 7 | 6
CCN(CC)S(=O)(=O)c1cccc(C(=O)N/N=C/c2ccccc2OCC(=O)O)c1 | -22 | 33 | 3 | 4 | 6 | 0 | / | / | / | /
CCN1CCN(S(=O)(=O)c2ccc(Cl)c(C(=O)N(C)Cc3ccc(C(C)(C)C)cc3)c2)CC1 | -27 | / | / | / | -5 | 26 | / | / | / | /
COc1ccccc1CN(C)C(=O)c1cc(-c2cccs2)nc2ccccc12 | 70* | 21 | -26 | -13 | -4 | 12 | 37* | 56* | 6 | 5
Cc1nnc(SCC(=O)Nc2nsc(-c3ccc(C(C)(C)C)cc3)n2)s1 | 59* | 21 | -25 | -13 | 0 | 2 | 32* | 39 | 7 | 4
COc1ccccc1CNc1ncnc2nc[nH]c12 | 1 | 13 | -10 | 5 | -4 | 1 | / | / | / | /
Fc1ccc(NC(=S)SCc2ccc3c(c2)OCO3)cc1F | 22 | / | / | / | -2 | 7 | / | / | / | /
CCN(CC)S(=O)(=O)c1ccc(/C=C/C(=O)Nc2ccc(F)cc2F)cc1 | 9 | 0 | -7 | -7 | -4 | 2 | / | / | / | /
NC(COCc1ccccc1)c1csc(Nc2cc(Oc3ccccc3)ncn2)n1 (configuration not stated) | 29 | / | / | / | -2 | 24 | / | / | / | /
